Assay outcomes from PubChem BioAssay.
MEKK2wt PB1 HTS – raises or lowers MEK5 binding to wildtype human MEKK2 PB1 domain; 1.1% of 290,000 active; AID 1531; bead flow cytometry, Alexa488-MEK5 binding to MEKK2 WT; actives lie on both sides; binding response (% of control), % at 10 µM; Q9Y2U5; in the data active = binding response below about 67% or above about 130%; inconclusive = no clear call, values can overlap the other calls; inactive = in between
Apaf-1 inh – human Apaf-1 inhibition; reconstituted apoptosome caspase-3 activity, DEVD-Rh110 fluorescence; 0.71% of 330,000 active; inhibition, % at 20 µM; AID 489030; active = inhibition of at least 40% at 20 µM
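Material: biochemical Apaf-1 apoptosome reconstitution. Medium: Hepes buffer, pH 7.5. Also added: cytochrome c activation, bis-DEVD rhodamine 110 substrate. Timing: 30 min compound preincubation, 50 min activation, room temperature. Measured by: rhodamine 110 fluorescence at Ex 480/Em 540 nm.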
UBC13 polyUb – human UBC13 polyubiquitination inhibition; P61088; UBC13 polyubiquitin chain formation, TR-FRET; inhibition, % at 20 µM; 0.47% of 330,000 active; AID 485273; in the data active = inhibition above about 45%, passing the limit was not always enough; inconclusive = no clear call, values can overlap the other calls
MEKK2 mut-MEK5 – signal of MEK5 binding to mutant human MEKK2 PB1 domain | bead flow cytometry, Alexa488-MEK5 binding to MEKK2 mutant | AID 1530 | 0.35% of 290,000 active | percent response, % at 10 µM; in the data active = percent response above about 24%, passing the limit was not always enough
MEKK3 PB1 HTS – raises or lowers MEK5 binding to the human MEKK3 PB1 domain; 1.4% of 290,000 active; AID 1529; Q99759; binding response (% of control), % at 10 µM; bead-based flow cytometry, Alexa488-MEK5 binding to MEKK3; actives lie on both sides; 0 = blocked by unlabeled MEK5, 100 = vehicle;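 active = binding response more than 3 SD above or below the average of its plate-row segment, actives on both sides; inconclusive = wells at one plate position flagged as instrument error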;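 note: Alexa488 bead fluorescence after subtracting the streptavidin-only scavenger bead signal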
Casp3 UBC13 ctr – inhibits human caspase-3 in UBC13 counter-screen; inhibition, % at 20 µM; AID 488856; 4% of 1,400 active; shares compounds with UBC13 polyUb; Recombinant caspase-3, Caspase-Glo 3/7 luminescence, 60 min;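 active = mean inhibition across replicates above about 26%, limit read from the data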
UBC13 confirm – confirmation of human UBC13 polyubiquitin inhibitors; shares compounds with UBC13 polyUb; UBC13 polyubiquitination, TR-FRET, biochemical; inhibition, % at 10 µM; 68% of 1,400 active; in the data active = inhibition above about 45%; inconclusive = no clear call, values can overlap the other calls
Numbers stand for hits; n = inactive; u = inconclusive; x = not tested or not shown. A selection: hits, their analogues and other compounds. The true share with any hit is near 2.9%.

SMILES	MEKK2wt PB1 HTS	Apaf-1 inh	UBC13 polyUb	MEKK2 mut-MEK5	MEKK3 PB1 HTS	Casp3 UBC13 ctr	UBC13 confirm
O=C(NCCN1CCN(c2cccc(Cl)c2)CC1)Nc1ccccc1	n	n	n	n	n	x	x
CCCCN(CC)CCNC(=O)c1cc2c(=O)n(C)c3ccccc3c2s1	n	n	70.0	n	n	n	79.8
Cc1ccc(-n2cnnn2)cc1Cl	n	n	n	n	n	x	x
CN(CCNC(=O)C1CCN(c2ncnc3c2nc2n3CCCCC2)CC1)Cc1ccccc1	n	n	91.0	n	n	n	106.1
NCCCCc1ccc2ccc3cccc4ccc1c2c34	x	n	48.9	x	x	n	84.9
O=C(Cn1ncc2c1-c1ccccc1OC2)N1CCN(Cc2ccc3c(c2)OCO3)CC1	n	n	n	n	n	x	x
O=C(CN1CCCCCC1)Nc1ccccc1C(=O)Nc1ccccc1	x	n	n	x	x	x	x
Cc1ccc(NC(=O)C(C)OC(=O)c2ccc(NC(=O)CC#N)cc2)cc1S(=O)(=O)N1CCOCC1 (centres undefined)	x	n	n	x	x	x	x
Cc1ccc(C)c(N2CCN(CCCNC(=O)CCC(=O)N3CCOc4ccc(Cl)cc43)CC2)c1	150	n	60	n	n	n	80
COc1ccc2[nH]cc(CCNC(=O)Nc3ccccc3)c2c1	n	n	52	n	n	n	n
Cc1ccc(-c2nnc3c(C(F)(F)F)nc4ccccc4n23)cc1	n	n	52.3	n	n	n	u
O=C(CCC(=O)N1CCOc2ccc(Cl)cc21)NCCCN1CCC(Cc2ccccc2)CC1	n	n	92	n	n	n	92
C/C(=N\NC(=O)c1ccncc1)c1cc2ccccc2oc1=O	n	n	n	n	n	x	x
O=C1c2cccc3cccc(c23)C(=O)N1CCN1CCN(CC(O)COCc2ccc(Cl)cc2)CC1 (centres undefined)	n	n	98.1	n	n	n	108.4
COc1ccccc1C(=O)Nc1c2c(nn1-c1cccc(C)c1C)CS(=O)(=O)C2	n	n	46	n	n	n	n
Nc1c(Cl)ncnc1N/N=C/c1cccc(O)c1	n	n	62	n	n	81	n
O=C(c1ccc(-c2cc(O)c3ncccc3c2)cc1)N1CCNCC1	x	n	114	x	x	n	117
COc1ccc2nc3oc(C(=O)NC4CCN(Cc5ccccc5)CC4)cc3cc2c1	n	n	58.5	n	n	n	n
COc1cc(/C=N/NC(=O)C2COc3ccccc3O2)ccc1O (centres undefined)	n	n	n	n	n	x	x
CC(C)(C)OC(=O)N1CCC(c2cc(=O)n3[nH]cc(C(=O)NC4CCCC4)c3n2)CC1	n	n	n	n	n	x	x
COCCn1cnc2c(c1=O)c1nc3ccccc3nc1n2/N=C/c1ccc(OC)c(OC)c1	n	n	n	n	n	x	x
CC(=O)c1ccccc1OCCCCN1CCCCC1	n	n	n	n	n	x	x
CCOc1ccccc1C(=O)Nc1cccc2ccccc12	n	n	n	n	n	x	x
N=C(N)c1ccc(/C=C/c2ccc(C(=N)N)cc2O)cc1	n	n	84	n	n	n	110
C[C@@H]1CCCCCCCCC(=O)OCCN[C@H](C)CCCCCCCCC(=O)OCCN[C@H](C)CCCCCCCCC(=O)OCCN1	x	68	63	x	x	n	51
CCOc1ccc(C(=O)C(C)OC(=O)c2nc(Cl)ccc2Cl)cc1 (centres undefined)	x	n	47.0	x	x	n	72.4
CC1CN(S(=O)(=O)c2cccc(C(=O)N(Cc3nnc(-c4ccccc4Cl)o3)C3CC3)c2)CC(C)O1 (centres undefined)	x	n	51	x	x	n	86
CNCCCC1c2ccccc2C=Cc2ccccc21	n	n	n	n	n	x	x
COc1ccccc1NC(=O)Cn1c(CCC(=O)O)ccc1-c1ccccc1	n	n	n	n	n	x	x
